# CHOP UPR activ: activators of apoptotic arm of unfolded protein response (CHOP) | activation, % at 10 µM | CHO-CHOP luciferase reporter, UPR activation, luminescence; percent of tunicamycin response over DMSO baseline | hit rate 0.34% among 330,000 | AID 449763;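 active means at 10 µM dose, activation of 40% or more, normalized to positive control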;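 further: 100% = tunicamycin at 10 µg/mL and 0% = DMSO alone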
#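 Evaluation: % reporter activation, DMSO baseline versus tunicamycin full activation; System: CHO-CHOP luciferase reporter cell line; Input: 500 cells/well; Incubation: 6 h compound treatment, 37 °C; Measured by: Steady-Glo luciferase luminescence; Dosing: one dose, 10 µM in 0.5% DMSO; Buffer or medium: F12 medium, 10% FBS; Benchmarks: positive tunicamycin 10 µg/mL, negative DMSO alone.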
# UPR XBP1 act: adaptive UPR (XBP1) activation; AID 463104; activation, % at 20 µM; CHO-XBP1 luciferase reporter, IRE1-XBP1 UPR activation, luminescence; percent of tunicamycin response, DMSO as zero; hit rate 0.33% among 330,000;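 active means versus positive control, 20 µM dose yields 30% or more activation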;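 further: 100% = tunicamycin at 10 µg/mL and 0% = DMSO only wells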
#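 Material: IRE1-XBP1 luciferase reporter CHO line / Quantity: one thousand reporter cells per well / Buffer or medium: F12 with 10% serum / Compound: 20 µM single concentration, DMSO 1% / Times: 6 h treatment, 37 °C / Detection: Steady-Glo luciferase glow luminescence, 10 min after reagent addition / Benchmarks: tunicamycin high, DMSO low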
# T cell modulator: T cell immune modulators affecting CD8 T cell-vesicle binding. hit rate 0.068% among 330,000. 2C CD8+ T cell-vesicle binding, flow cytometry; stronger effect = lower value. AID 2052. response (vesicle binding), % at 7 µM;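 active means response, share of CD8 T cells binding vesicles, and their 90th percentile fluorescence all below set limits, cut at about 80% in these data, passing the limit was not always enough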;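 further: values below 100% mean blocked vesicle binding to the CD8+ T cells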
#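 material = purified 2C TCR transgenic mouse naive CD8+ T cells | controls = Unloaded micro-vesicles (low), QL9 vesicles with 0.7% DMSO (high) | detection = cytometric PE anti-B7-1 and Alexa647 anti-CD8 signals after 1% paraformaldehyde fixation | incubation = binding step 1.5 h, 37 °C, antibody labelling 20 min, ice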
# Beta2AR agonist: human beta-2 adrenergic receptor agonism by FAP. Am2.2-beta2AR cells, FAP receptor internalization, flow cytometry. P07550. hit rate 0.43% among 340,000. response, % (concentration not given with the values);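 active means response above a set limit, near 3 SD of response in nonfluorescent compounds, cut at about 42% in these data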
# Target sequence (P07550 whole entry, looked up): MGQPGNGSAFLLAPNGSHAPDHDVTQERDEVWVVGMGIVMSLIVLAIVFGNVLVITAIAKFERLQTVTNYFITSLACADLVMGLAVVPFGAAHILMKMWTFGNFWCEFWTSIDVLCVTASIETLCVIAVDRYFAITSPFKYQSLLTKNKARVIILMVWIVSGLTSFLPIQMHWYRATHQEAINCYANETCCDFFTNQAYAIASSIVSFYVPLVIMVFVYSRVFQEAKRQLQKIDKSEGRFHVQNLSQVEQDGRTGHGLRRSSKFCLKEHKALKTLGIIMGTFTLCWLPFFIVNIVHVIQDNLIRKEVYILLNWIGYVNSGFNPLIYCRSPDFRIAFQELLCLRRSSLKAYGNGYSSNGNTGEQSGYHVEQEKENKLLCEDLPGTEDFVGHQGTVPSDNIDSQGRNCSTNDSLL
# Beta2AR ag CP1: activates human beta-2 adrenergic receptor. shares compounds with Beta2AR agonist. percent response (surface receptor), % at 10 µM. Am2.2-beta2AR cells, FAP surface receptor, flow cytometry; stronger effect = lower value. hit rate 25% among 1,100;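 active means surface receptor percent response at or below 58%, roughly 3 SD from nonfluorescent compounds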
# FAP fluor counter: fluorescence artifact in beta-2AR agonist FAP counterscreen | shares compounds with Beta2AR agonist | Am2.2 cells, FAP fluorogen flow cytometry; stronger effect = lower value | calls only at 10 µM | 1,100 tested, under 10 active | AID 588765;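 active means percent response below a set limit in fluorescence channel 1 and below 50% in channel 8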
# * = called active by the depositor; i = inactive; / = no result given. Shown are actives, neighbours in structure and some others; about 1% of the full set was active somewhere.
SMILES,CHOP UPR activ,UPR XBP1 act,T cell modulator,Beta2AR agonist,Beta2AR ag CP1,FAP fluor counter
O=[N+]([O-])c1cnc(Sc2ccncn2)s1,-9.0,-9.6,112.1,91.8*,15.8*,i
CCSc1nnc(NC(=O)CSc2nc3c(c(=O)n2CCOC)SC(C)C3)s1 (stereo unspecified),-3.1,-2.4,742.1,-8.6,/,/
C=CCc1ccc(OCCOc2ccc(/C=N/n3cnnc3)cc2OCC)c(OC)c1,-1.1,-1.9,162.4,57.0*,33.5*,i
Cc1csc(NC(=O)CCc2c(C)nc3cc(-c4ccc(Cl)cc4)nn3c2C)n1,-0.6,1.8,985.2,63.4*,69.2,i
CCOC(=O)c1cn(C2CC2)c2c(F)c(NCCCN(C)C)c(F)cc2c1=O,-0.8,2.2,i,63.9*,37.8*,i
O=C(CN(c1ccccc1F)S(=O)(=O)c1ccccc1)NC1CCCCCC1,0.2,2.0,257.2,53.4*,106.8,i
Cc1nc2cc(-c3ccc(Cl)cc3)nn2c(C)c1CCC(=O)NC(C)c1ccc2c(c1)OCCO2 (stereo unspecified),-3.1,-6.5,i,-31.6,/,/
CC(O)C(NS(=O)(=O)c1ccc(Cl)cc1)C(=O)OCc1nnc(-c2ccccc2)o1 (stereo unspecified),-1.2,-3.0,226.0,8.7,/,/
CCOc1cc(CNc2ccc3c(c2)OCCO3)cc(Br)c1OC,-4.7,2.9,223.2,45.8*,86.8,i
Cc1c(C(=O)OCC(=O)N2CCC(C)CC2)oc2ccccc12,3.1,2.1,153.9,-4.6,/,/
O=C(CCOc1ccccc1)Nc1ccnn1C1CCN(Cc2ccc(O)cc2)CC1,0.2,-1.9,489.5,-0.7,/,/
O=C(/C=C/c1ccccc1[N+](=O)[O-])Nc1ccc(S(=O)(=O)Nc2ncccn2)cc1,-1.6,-1.0,0.0,3.7,/,/
COc1ccccc1C(=O)Nc1ccc(S(=O)(=O)N2CCCCC2c2cccnc2)cc1 (stereo unspecified),-1.1,-1.1,140.5,-16.2,133.3,i
COc1ccc(Cl)cc1C(=O)Nc1cccc(-c2ccc3nncn3n2)c1,0.9,-1.1,473.9,77.3*,87.7,i
COc1ccc(C(C)NCCC(c2ccc(OC(C)C)cc2)c2ccccc2OC)cc1 (stereo unspecified),1.5,-4.0,119.4,22.9,95.6,i
C/C(CCc1ccc2c(c1)OCO2)=N\N=C(/N)SC1CC(=O)N(c2ccccc2F)C1=O (stereo unspecified),1.6,-3.4,237.2,3.0,/,/
O=C(O)C(=Cc1cccc([N+](=O)[O-])c1)c1ccc(Cl)cc1,/,/,/,2.5,/,/
COc1cc2nc(N3CCN(C(=O)C4COc5ccccc5O4)CC3)nc(N)c2cc1OC (stereo unspecified),0.9,-2.5,627.4,7.0,99.8,i
COCCCNc1ncnc2c1sc1nc(-c3ccco3)c3c(c12)CC(C)(C)OC3,8.6,9.8,114.7,98.8*,20.1*,i
COc1ccc(-n2nc3c(N4CCC(C(=O)NCC(C)c5ccccc5)CC4)nnc(C)c3c2C)cc1 (stereo unspecified),4.0,14.3,410.7,21.3,/,/
O=C(CSc1ccccn1)c1ccc2c(c1)OCO2,5.3,2.7,313.8,52.5*,94.2,i
CCOc1ccc(NC(=O)Nc2ccc3c(c2)nnn3C)cc1,1.5,-4.1,568.9,59.9*,101.3,i
O=C(CCCCCn1c(=S)[nH]c2ccccc2c1=O)NCc1ccc2c(c1)OCO2,-1.9,-2.4,110.7,112.7*,28.6*,i
COc1ccc(OCCCC(=O)NNC(=O)CCN2CCN(c3ccccc3)CC2)cc1,-2.0,-1.1,322.6,-5.5,/,/
O=C(Nc1ccc2oc(-c3ccncc3)nc2c1)c1ccc2c(c1)OCCO2,2.1,16.3,346.8,73.3*,90.3,i
SMILES,CHOP UPR activ,UPR XBP1 act,T cell modulator,Beta2AR agonist,Beta2AR ag CP1,FAP fluor counter
COc1cc(/C=N/n2cnnc2)ccc1OCCOc1ccccc1,0.7,-3.9,386.8,-2.6,/,/
CN(CCCOc1ccccc1F)Cc1ccccc1,0.2,-1.3,424.4,3.4,/,/
N=c1n(Cc2ccc(Cl)cc2)c2ccccc2n1CC(O)COc1ccccc1 (stereo unspecified),1.0,7.7,176.2,42.7*,18.7*,i
COc1cc2sc(-c3ccccc3OC)c(-c3ccc(OCCN4CCCCC4)cc3)c2cc1OC,6.9,23.8,313.1,38.8,/,/
CCOC(=O)C1=C(c2ccccc2)OC(N)=C(C#N)C1c1ccc(Br)s1 (stereo unspecified),1.6,-1.9,163.1,-3.0,/,/
Cc1ccc2c(c1)c1c3n2CCCNC3CCC1 (stereo unspecified),-1.5,0.6,422.3,10.1,/,/
O=c1c2ccccc2nc2n1-c1ccccc1CCC2,0.0,-1.9,167.2,4.8,/,/
CC1(C)Cc2c(c(-c3ccco3)nc3sc4c(NCCO)ncnc4c23)CO1,1.1,6.5,253.7,100.5*,16.4*,i
CCc1ccc(CN2CCC(Oc3ccc(C(=O)N4CCCC4)cc3)CC2)cc1,-0.2,-3.1,0.0,82.0*,9.0*,i
CCOc1ccc(N(CC(=O)NC2CC3CCC2C3)S(=O)(=O)c2ccccc2)cc1 (stereo unspecified),0.6,-3.4,291.5,-14.6,/,/
CCc1ccc(-c2nc(NC(=O)c3ccc(OCC(=O)Nc4ccc(F)cc4)c(OC)c3)sc2C)cc1,-0.3,-3.6,240.5,-2.0,/,/
CCc1ccccc1N(C)S(=O)(=O)c1ccc2[nH]cc(C(=O)O)c(=O)c2c1,-1.3,-2.7,259.2,76.0*,84.4,i
COc1ccc(N(CC(=O)NCCSCc2ccc(Cl)cc2)S(C)(=O)=O)cc1Cl,1.9,-3.1,153.5,-2.5,/,/
CC(=O)N1CCc2cc(C(=O)CN3CCC(C)CC3)ccc21,0.2,-2.4,i,4.7,/,/
C/C(=C\c1ccccc1)C(=O)c1c(C)cc(C)[nH]c1=O,-1.9,-3.4,135.2,-8.9,/,/
Cc1ccc(OCc2cc(C(=O)NCc3cc(F)ccc3C)no2)cn1,3.3,0.7,/,-11.0,75.2,i
Cc1noc(C)c1COc1ccccc1C(=O)N1CCN(S(=O)(=O)c2ccccc2Br)CC1,/,/,/,70.9*,92.3,i
CN(C)CCCN(C(=O)CCc1ccccc1)c1nc2ccc(Br)cc2s1,1.9,6.4,54.6,43.6*,119.9,i
O=C(CCCCCNc1nc(=S)[nH]c2ccccc12)NCCc1c[nH]c2ccccc12,-1.6,-0.4,270.5,21.8,/,/
Oc1c(N=NC(=S)Nc2ccccc2F)c2ccccc2n1Cc1ccc(F)cc1,-1.6,1.3,753.5,11.8,/,/
Cc1ccc(NC(=O)c2ccc3c(c2)C(=O)N(CC2CCCO2)C3=O)cc1C (stereo unspecified),7.7,-2.3,402.8,7.1,113.0,i
COc1ccc(C(=O)Oc2c(CN3CCOCC3)cc(Cl)c3cccnc23)cc1,0.4,-0.9,497.9,-1.0,/,/
